Measurements reported in ChEMBL document CHEMBL4428110, “Synthesis and bioactivity of novel isoxazole chalcone derivatives on tyrosinase and melanin synthesis in murine B16 cells for the treatment of vitiligo” (Bioorg Med Chem, 2016).
pEC50: −log10 of the molar value. Active and inactive are the calls of the source. The calls are words filed in the database; no cut-off is given here.

Assays:
Tyrosinase = molecular target: T1, Tyrosinase (Agaricus bisporus, UniProt O42713); assay: Activation of mushroom tyrosinase using L-tyrosine as substrate preincubated for 5 mins followed by substrate addition measured after 30 mins by ELISA
T1 sequence (O42713 whole entry): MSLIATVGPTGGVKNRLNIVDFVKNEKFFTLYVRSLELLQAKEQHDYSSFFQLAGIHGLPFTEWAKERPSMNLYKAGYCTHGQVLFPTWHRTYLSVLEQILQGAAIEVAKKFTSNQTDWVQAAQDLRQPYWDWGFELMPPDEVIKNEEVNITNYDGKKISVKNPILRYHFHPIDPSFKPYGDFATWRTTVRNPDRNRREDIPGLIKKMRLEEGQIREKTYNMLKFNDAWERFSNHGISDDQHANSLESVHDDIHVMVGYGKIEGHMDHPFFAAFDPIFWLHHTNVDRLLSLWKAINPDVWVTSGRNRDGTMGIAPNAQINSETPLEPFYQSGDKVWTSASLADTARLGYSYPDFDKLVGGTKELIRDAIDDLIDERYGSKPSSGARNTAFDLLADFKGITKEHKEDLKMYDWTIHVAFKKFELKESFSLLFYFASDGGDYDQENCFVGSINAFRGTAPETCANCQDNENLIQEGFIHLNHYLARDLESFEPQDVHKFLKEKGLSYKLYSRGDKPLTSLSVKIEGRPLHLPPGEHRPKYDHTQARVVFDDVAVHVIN
Outline: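 Mushroom tyrosinase activation: test compounds (0.5–300 μM) in DMSO preincubated with enzyme 5 min at 25–30 °C, then L-tyrosine (2 mM, 0.1 mL) added and incubated a further 30 min; absorbance read at 490 nm. Rate of activation = [(C−D)−(A−B)]/(A−B)×100, A being the enzyme-only system. EC50 reported as mean ± SD of three independent experiments.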

B16-F10 = assay: Cytotoxicity against mouse B16F10 cells assessed as reduction in cell viability at 50 uM after 24 hrs by CCK-8 assay; type: cell-based; conditions: b16-f10, 24 h
Outline: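 Viability: B16F10 cells (DMEM, 10% FBS, 37 °C, 5% CO2) plated at 5×10³ cells/well in 96-well plates, left 12 h, then given fresh medium with 50 μM compound for 24 h. After a cold PBS wash, CCK-8 added for 2 h at 37 °C and absorbance read at 450 nm. Proliferation expressed relative to untreated control; mean ± SD of three experiments.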

[1] = molecular target: T2, Tyrosinase (Mus musculus) (UniProt P11344); assay: Activation of tyrosinase in mouse B16F10 cells assessed as melanin production at 50 uM after 48 hrs by spectrophotometric analysis relative to control; type: cell-based
T2 sequence (whole entry): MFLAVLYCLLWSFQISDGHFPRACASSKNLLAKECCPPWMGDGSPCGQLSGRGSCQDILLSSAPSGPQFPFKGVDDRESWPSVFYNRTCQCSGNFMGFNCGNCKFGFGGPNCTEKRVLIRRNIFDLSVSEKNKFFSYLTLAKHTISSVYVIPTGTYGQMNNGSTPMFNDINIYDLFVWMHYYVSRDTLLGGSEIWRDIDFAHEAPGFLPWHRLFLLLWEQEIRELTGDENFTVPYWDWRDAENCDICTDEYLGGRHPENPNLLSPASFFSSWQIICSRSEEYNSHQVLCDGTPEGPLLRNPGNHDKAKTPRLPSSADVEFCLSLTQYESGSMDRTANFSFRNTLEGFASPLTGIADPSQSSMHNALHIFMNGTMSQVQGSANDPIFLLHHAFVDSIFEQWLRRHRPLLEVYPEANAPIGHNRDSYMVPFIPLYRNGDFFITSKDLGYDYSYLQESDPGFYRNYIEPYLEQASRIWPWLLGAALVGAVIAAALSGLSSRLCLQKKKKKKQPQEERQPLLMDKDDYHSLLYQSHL
Outline: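 B16F10 cells grown in DMEM with 10% heat-inactivated FBS and penicillin/streptomycin at 37 °C, 5% CO2. Seeded at 5×10⁵ cells/well in 6-well plates for 24 h, then exposed to 50 μM compound for 48 h. After a cold PBS wash, cells were lysed in RIPA buffer 40 min on ice and dissolved in 1 M NaOH 2 h at 60 °C. Melanin was read at 405 nm and normalized; three separate experiments.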

[2] = molecular target: T2, Tyrosinase (Mus musculus); assay: Potency index, ratio of compound activity to 8-MOP activity for tyrosinase activation in mouse B16F10 cells assessed as melanin production; type: cell-based

Row | Compound | pEC50 (Tyrosinase) | Activity (B16-F10) | Activity [1] | Ratio [2]
1 | Cc1ccc(-c2cc(COc3ccc(C(=O)/C=C/c4ccccc4)cc3)on2)o1 | 4.45 | Non-Toxic | – | –
2 | Nc1nc2ccc(C(=O)/C=C/c3ccc(Cl)cc3)cc2s1 | 4.51 | – | – | –
3 | COc1c2occc2cc2ccc(=O)oc12 [METHOXSALEN] | 4.83 | – | 115% | –
4 | COc1ccccc1-c1cc(COc2ccc(C(=O)/C=C/c3ccccc3)cc2)on1 | 4.19 | Non-Toxic | – | –
5 | O=C(/C=C/c1ccccc1)c1ccc(CCc2cn(Cc3ccc(F)cc3)nn2)cc1 | 4.84 | – | – | –
6 | O=C(/C=C/c1ccc(Cl)cc1)c1ccc2nc(NC(=O)c3ccccc3)sc2c1 | 5.02 | – | – | –
7 | O=C(/C=C/c1ccccc1)c1ccc(CCc2cn(Cc3ccc(Cl)c(Cl)c3)nn2)cc1 | 5.77 | – | – | –
8 | O=C(/C=C/c1ccccc1)c1ccc(OCc2cc(-c3ccc(Cl)cc3)no2)cc1 | 5.09 | Non-Toxic | – | –
9 | O=C(/C=C/c1ccccc1)c1ccc(OCc2cc(-c3cccs3)no2)cc1 | 4.25 | Non-Toxic | – | –
10 | O=C(/C=C/c1ccccc1)c1ccc(CCc2cn(Cc3cccc(F)c3)nn2)cc1 | 5.25 | – | – | –
11 | Cc1ccc(/C=C/C(=O)c2ccc3nc(NC(=O)c4ccccc4)sc3c2)cc1 | 4.77 | – | – | –
12 | O=C(/C=C/c1ccccc1)c1ccc(OCc2cc(-c3ccc(F)c(F)c3)no2)cc1 | 5.89 | Non-Toxic | 463% | 3
13 | COc1cccc(Cn2cc(CCc3ccc(C(=O)/C=C/c4ccccc4)cc3)nn2)c1 | 4.43 | – | – | –
14 | O=C(/C=C/c1ccccc1)c1ccc(OCc2cc(-c3cccc(F)c3)no2)cc1 | 4.67 | Non-Toxic | 330% | 4
15 | O=C(/C=C/c1ccccc1)c1ccc(CCc2cn(Cc3cccc(Cl)c3)nn2)cc1 | 4.92 | – | – | –
16 | O=C(/C=C/c1ccccc1)c1ccc(OCc2cc(-c3ccc4c(c3)OCCO4)no2)cc1 | < 4.00 | Non-Toxic | 438% | 4
17 | O=C(/C=C/c1ccc(Cl)cc1)c1ccc(NC(=O)c2ccccc2)cc1 | 4.68 | – | – | –
18 | O=C(/C=C/c1ccccc1)c1ccc(OCc2cc(-c3cc(Cl)cc(Cl)c3)no2)cc1 | 4.90 | Non-Toxic | 57% | –
19 | O=C(/C=C/c1ccccc1)c1ccc(OCc2cc(-c3cccc(Cl)c3)no2)cc1 | 4.62 | Non-Toxic | – | –
20 | Cc1ccc(S(=O)(=O)Nc2ccc(C(=O)/C=C/c3ccc(Cl)cc3)cc2)cc1 | 4.59 | – | – | –
21 | O=C(/C=C/c1ccccc1)c1ccc(OCc2cc(-c3ccc(Cl)c(Cl)c3)no2)cc1 | 5.60 | Non-Toxic | Active | –
22 | O=C(/C=C/c1ccccc1)c1ccc(OCc2cc(-c3ccc(I)o3)no2)cc1 | 4.94 | Non-Toxic | – | –
23 | O=C(/C=C/c1ccccc1)c1ccc(CCc2cn(Cc3ccc(Cl)cc3)nn2)cc1 | 4.62 | – | – | –
24 | O=C(/C=C/c1ccccc1)c1ccc(OCc2cc(-c3ccc([N+](=O)[O-])cc3)no2)cc1 | < 4.00 | Non-Toxic | – | –
25 | O=C(/C=C/c1ccccc1)c1ccc(OCc2cc(-c3ccccc3)no2)cc1 | 4.11 | Non-Toxic | – | –
26 | O=C(/C=C/c1ccccc1)c1ccc(OCc2cc(-c3ccc(Cl)c(F)c3)no2)cc1 | 5.52 | Non-Toxic | Active | –
27 | CN(C)c1ccc(-c2cc(COc3ccc(C(=O)/C=C/c4ccccc4)cc3)on2)cc1 | 4.54 | Non-Toxic | – | –
28 | COc1ccc(-c2cc(COc3ccc(C(=O)/C=C/c4ccccc4)cc3)on2)cc1 | 4.33 | Non-Toxic | – | –
29 | O=C(/C=C/c1ccccc1)c1ccc(OCc2cc(-c3cccc(OC(F)(F)F)c3)no2)cc1 | 4.59 | Non-Toxic | Active | –
30 | O=C(/C=C/c1ccccc1)c1ccc(OCc2cc(-c3ccc(F)cc3)no2)cc1 | 5.19 | Non-Toxic | – | –
